Screening results (PubChem BioAssay)
Rin1-Abl PPI inh – blocks binding of human Rin1 to Abl. AID 588664. inhibition, % at 7.35 µM. P00519+Q13671. 0.4% of 360,000 active. TR-FRET Rin1/Abl binding, biochemical; in the data active = inhibition above about 5%, passing the limit was not always enough
Rpn11 block – blocks the human proteasome subunit Rpn11; human 26S proteasome, Ub4-pepOG fluorescence polarization; 20S core pre-blocked with epoxomicin; inhibition, % at 20 µM; 0.59% of 360,000 active;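 active = inhibition at 20 µM, scaled to each plate's controls, above about 33%, limit read from the data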
CSN inh – inhibitors of human CSN-mediated cullin deneddylation. Q92905. Purified CSN, SCF-Nedd8-OG deneddylation, fluorescence polarization. inhibition, % at 12.5 µM. 0.38% of 360,000 active;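 active = pattern-corrected inhibition above about 35%, with an unprinted fluorescence ratio check between 0.5 and 1.5, limit read from the data, passing the limit was not always enough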
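assay system = purified human Csn5 enzyme expressed in HEK293T cells | amount = 0.24 nM enzyme | buffer or medium = Tris/NaCl/DTT buffer, pH 7.5 | reagent = 10 nM SCFSkp2-Nedd8OG | compound = one concentration, 12.5 µM, 0.25% DMSO | times = 90 min reaction at room temperature | signal = FP | read-out basis = % inhibition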
TPT1 inh – inhibitors of Candida albicans tRNA 2'-phosphotransferase TPT1; recombinant caTPT1, FP RNA substrate dephosphorylation; inhibition, % at 5 µM; 0.81% of 300,000 active;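 active = inhibition above the mean of all tested compounds plus 3 SD, set per screening campaign, cut at about 24% in these data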
Neddyl block – inhibitors of human cullin neddylation | P61081+Q13564 | TR-FRET cullin neddylation, biochemical | inhibition, % at 25 µM | 0.58% of 360,000 active; in the data active = inhibition above about 36%
HNF4A DNA FP – change in binding of human HNF4 alpha to DNA. HNF4a-FITC DNA binding, fluorescence polarization, 1 h. 0.3% of 360,000 active. activity change, % at 10 µM; in the data active = activity change above about 30%, passing the limit was not always enough
Target sequence (P41235 whole entry, looked up): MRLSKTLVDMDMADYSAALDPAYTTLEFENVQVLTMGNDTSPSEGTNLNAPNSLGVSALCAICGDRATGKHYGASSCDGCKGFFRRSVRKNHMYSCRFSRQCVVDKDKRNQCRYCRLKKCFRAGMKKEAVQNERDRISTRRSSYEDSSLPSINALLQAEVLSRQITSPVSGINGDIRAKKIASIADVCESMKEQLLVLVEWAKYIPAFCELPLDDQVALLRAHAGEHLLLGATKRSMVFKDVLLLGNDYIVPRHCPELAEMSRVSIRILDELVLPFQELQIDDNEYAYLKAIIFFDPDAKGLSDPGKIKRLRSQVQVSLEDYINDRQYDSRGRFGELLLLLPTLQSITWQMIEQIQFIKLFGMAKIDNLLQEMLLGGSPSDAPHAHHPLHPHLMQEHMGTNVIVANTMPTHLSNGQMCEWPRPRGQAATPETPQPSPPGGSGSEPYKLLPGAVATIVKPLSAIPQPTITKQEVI
Rpn11 confirm – confirmation of human proteasome Rpn11 inhibitors. shares compounds with Rpn11 block. purified human 26S proteasome, Ub4-pepOG fluorescence polarization; proteasome pretreated with epoxomicin. inhibition, % at 20 µM. 29% of 1,900 active
MMP-2 inh – blocks human MMP-2, flagging nonselective RPN11 hits; shares compounds with Rpn11 block; recombinant MMP-2, FRET peptide cleavage fluorescence; inhibition, % at 20 µM; 4% of 1,900 active;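 note: human MMP-2 activated beforehand with APMA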
Thrombin FP – thrombin (bovine) inhibition counter-screen; inhibition, % at 20 µM; 13% of 1,900 active; shares compounds with Rpn11 block; bovine thrombin cleavage of Ub4-pepOG, fluorescence polarization;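 active = mean inhibition at least 40% at 20 µM, or signal 3 deviations below plate average, so some actives read negative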
A number is an active result; 0 = inactive; - = not tested or not shown. Compounds with a hit are over-represented: about 2.4% of the library has one in this group of screens. Cut-off read from the data, not from the text of the source, unless noted: active = inhibition above about 40%; inactive = the rest.

SMILES	Rin1-Abl PPI inh	Rpn11 block	CSN inh	TPT1 inh	Neddyl block	HNF4A DNA FP	Rpn11 confirm	MMP-2 inh	Thrombin FP
Cc1ccc(C)c(OCC(=O)NNC(=O)c2ccc(NC(=O)C3CC3)cc2)c1	0	0	0	-	0	0	-	-	-
CCc1ccc(NC(=O)CCc2nc3sc4c(c3c(=O)[nH]2)CCCC4)cc1	0	40	0	0	0	0	55	0	0
CCc1ccccc1NC(=O)COC(=O)C1C2CC3OC(=O)C1C3C2 (stereo not drawn)	0	0	0	0	0	0	-	-	-
O=C(O)c1cccc(Sc2cc(Cl)ccc2C(=O)O)c1	0	0	0	-	0	0	-	-	-
O=C(/C=C/c1ccc(F)cc1)Nc1cc(S(=O)(=O)N2CCOCC2)ccc1N1CCOCC1	0	89.8	0	-	0	0	0	0	0
Cc1cccn2c(=O)c3cc(C(=O)NC4CCCC4)c(=N)n(C4CCCC4)c3nc12	0	134	0	0	0	0	0	0	0
Cc1c(NC(=O)C(C)OC(=O)c2ccc([N+](=O)[O-])cc2Cl)c(=O)n(-c2ccccc2)n1C (stereo not drawn)	0	0	0	-	0	0	-	-	-
N#Cc1cnc2nc(SCc3ccccc3)nn2c1	0	0	0	0	0	0	-	-	-
CN1/C(=C\C(=S)NC(=O)c2ccccc2Cl)C(C)(C)c2ccccc21	0	86.5	0	0	0	67.6	0	42.4	0
COc1ccc(/C=C2\CCC(C3CCCC3)C2=O)c(OC)c1OC (stereo not drawn)	0	0	0	0	0	0	-	-	-
Cc1ccc(-c2c(C#N)c(N)n3c(nc4ccccc43)c2C#N)cc1	0	62.7	0	0	-	0	63.3	0	82.1
COc1ccccc1CNC(=O)COC(=O)c1nc(Cl)ccc1Cl	0	0	0	0	0	0	-	-	-
O=[N+]([O-])c1ccc(/C=N/Nc2ccccn2)cc1	0	42	0	0	0	0	0	0	0
COc1ccc(N2CCN(CC(O)COc3ccc4c(c3)CCC4)CC2)cc1 (stereo not drawn)	0	105	0	0	0	0	0	0	0
COc1ccc(C(=O)N/C(=C/c2ccco2)C(=O)N2CCCCCC2)cc1	0	50	0	0	0	0	0	0	0
COC(=O)C1=C(C)N(CCc2ccc(OC)c(OC)c2)C(=O)/C1=C\N(C)C	0	60.3	0	0	0	0	0	0	0
CC/C(=N/Nc1cccc(Cl)c1)c1cnnc(SC)n1	0	55.5	0	0	0	0	0	0	0
CC(CNC(=O)CCS(=O)(=O)c1cc2c(cc1Cl)NC(=O)CO2)c1ccccc1 (stereo not drawn)	0	0	0	0	0	0	-	-	-
CCOC(=O)N1CCN(C(=O)COC(=O)CNC(=O)c2ccc(C)cc2)CC1	0	0	0	0	0	0	-	-	-
O=C(/C=C/Nc1ccc(S(=O)(=O)Nc2ncccn2)cc1)c1ccc2ccccc2c1	0	0	0	0	0	0	-	-	-
CC(=O)c1ccc(NC(=O)c2ccc(S(=O)(=O)N3CCCC3)cc2)cc1	0	0	0	0	0	0	-	-	-
COc1nc(Nc2nc3ccccc3c(=O)[nH]2)nc2ccc(C)cc12	0	43	0	0	0	275	0	0	0
Cc1cc(=O)oc2c(CN3CC(C)OC(C)C3)c(O)c(Cl)cc12 (stereo not drawn)	0	0	0	0	-	0	-	-	-
Cc1ccc(N(CC(=O)NCCSCc2ccco2)S(=O)(=O)c2ccc(C)cc2)cc1	0	53	0	0	0	0	0	0	0
N#C/C(=C/c1ccc(N2CCCCC2)o1)C(=O)Nc1ccc2ccccc2c1	0	-	0	-	0	0	-	-	-
SMILES	Rin1-Abl PPI inh	Rpn11 block	CSN inh	TPT1 inh	Neddyl block	HNF4A DNA FP	Rpn11 confirm	MMP-2 inh	Thrombin FP
Cc1nnc(N2CCCC(C(=O)NCc3ccc(OC(C)C)cc3)C2)c2nn(-c3ccccc3)c(C)c12 (stereo not drawn)	32.3	53.0	0	0	-	0	0	0	0
COc1ccc(/C=C2/Sc3ccc(C(=O)NCCN4CCCCCC4)cc3NC2=O)cc1	0	70.0	0	0	0	0	0	0	0
Cc1sc2nc(SCC(=O)c3cc(C)n(CC4CCCO4)c3C)n(C(C)C)c(=O)c2c1C (stereo not drawn)	0	123	0	0	0	0	0	0	0
COc1ccccc1NC(=O)C1=C(C)NC(=O)NC1c1ccccc1[N+](=O)[O-] (stereo not drawn)	0	52.4	0	0	0	0	0	0	0
COc1ccccc1C(=O)NC(=S)/C=C1/N(C)c2ccccc2C1(C)C	0	0	0	0	0	0	-	-	-
O=C(CCc1nc2ccccc2c(=O)[nH]1)NNC(=O)COc1cccc(F)c1	0	0	0	-	0	0	-	-	-
CCOc1cc2sc(N3CCC(C(=O)NCCCN4CCCC4=O)CC3)nc2cc1Br	0	0	0	0	0	0	-	-	-
CC(=O)N1CCN(C(=O)COC(=O)c2oc3ccccc3c2C)CC1	0	0	0	-	0	0	-	-	-
CC1(C)CC(=O)C2=C(C1)OC(N)=C(C#N)C21CCN(C(=O)OCc2ccccc2)CC1	0	0	0	0	0	0	-	-	-
CCn1cc(C(=O)O)c(=O)c2cc(F)c(N3CCN(C(=S)NC(=O)c4ccc(Br)cc4)CC3)cc21	0	0	0	0	0	0	-	-	-
CCc1ccc(NC(=O)Cn2nc(C)n3cccc3c2=O)cc1	0	0	0	0	0	0	-	-	-
O=C(CCC(=O)c1cccs1)OCC(=O)N1CCN(C(=O)c2ccco2)CC1	0	33	0	0	0	35	0	0	0
Cc1ccc(-c2nc(CN3CCCCC3CCN3CCCC3=O)c(C)o2)o1 (stereo not drawn)	0	40.9	0	0	0	0	0	0	0
Cc1cc(C)n(C(=O)CNC(=O)/C=C/c2ccccc2)n1	0	72	0	0	0	0	0	0	0
CCCCc1cc(=O)oc2cc(C)cc(OCC(=O)Nc3cccnc3)c12	0	70	0	0	-	0	0	0	0
CN1C[C@@H]2[C@@H]3C(=O)N(C)C(=O)[C@@H]3[C@](Cc3ccccc3)(C1=O)N2C(=O)c1ccc(Cl)cc1	0	0	0	-	0	0	-	-	-
CC(=O)c1cn(CC(=O)NCc2ccc3c(c2)OCO3)c2ccccc12	0	93	0	0	0	0	0	0	0
Cc1nnsc1C(=O)NC1CCCc2c1cnn2-c1ccc(F)cc1F (stereo not drawn)	0	41.8	0	0	0	0	0	0	0
CSCCC(NC(=O)c1ccco1)C(=O)OC(C)C(=O)NC(=O)NC1CCCCC1 (stereo not drawn)	0	95	0	0	0	0	0	0	0
